Values after ≈ are worked out from the molar mass of the structure shown. Active and inactive are the calls of the source. The calls are words filed in the database; no cut-off is given here.
Key:
[1] = Antioxidant activity assessed as DPPH radical scavenging activity incubated for 30 mins; assay type: functional
In short: (§1)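 DPPH at 100 μM in ethanol (180 μL) mixed with compound in DMSO (20 μL), giving 50 μM final compound. Kept 30 min in the dark at room temperature, then A517 read to obtain DPPH clearance. For IC50, a concentration gradient of compound was tested and the curve fitted.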

HUVEC [2] = test: Cytotoxicity against human HUVEC cells assessed as reduction in erastin-induced cell survival at 10 uM measured for 24 hrs by SRB assay; assay type: toxicity, cell-based
In short: (§2)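 HUVECs (gelatin-coated dishes, M199 with 20% bovine serum and FGF2, 37 °C, 5% CO2) seeded in 96-well plates and incubated overnight. Treated 24 h with 10 μM erastin alone or with compound (10 μM, or a range of concentrations). Cells fixed with TCA, stained with 0.4% SRB in 1% acetic acid, dissolved in 10 mM Tris pH 10.5, A540 read. Survival computed relative to blank and untreated control. At least three separate experiments.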

HUVEC [3] = test: Anti-ferroptotic activity against Erastin-induced ferroptosis in human HUVEC cells assessed as cell viability incubated for 24 hrs by SRB assay; assay type: functional, cell-based; in short: as §2
[4] = Antioxidant activity assessed as DPPH radical scavenging activity at 50 uM incubated for 30 mins relative to control; assay type: functional; in short: as §1
[5] = Kinetic solubility of compound in PBS buffer at pH7.4 incubated for; assay type: physicochemical; details: pH 7.4, read-out: Kinetic_solubility
In short: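 DMSO stocks ([…]) were diluted 4 μL into 196 μL of 10 mM PBS pH 7.4, giving final concentrations of 3.13–200 μM. Plate shaken for 10 s and incubated 2 h at 37 °C. Solubility taken as the highest concentration with no measurable turbidity.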

HUVEC [6] = test: Cytotoxicity against human HUVEC cells assessed as high glucose-induced cell survival at 10 uM measured for 24 hrs by SRB assay; assay type: toxicity, cell-based
In short: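 HUVECs in M199 with 20% bovine serum and FGF2, plated in 96-well plates, incubated overnight. Exposed to 30 mM high glucose alone or with 10 μM compound for 24 h. Viability by SRB (TCA fixation, 0.4% SRB stain, Tris pH 10.5 solubilisation, A540). Survival expressed relative to blank and untreated control. n = 3.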

HUVEC [7] = test: Anti-ferroptotic activity against human HUVEC cells assessed as decrease in LPO level at 10 uM incubated for 24 hrs; assay type: functional, cell-based
In short: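 HUVECs given 30 mM high glucose plus 10 μM compound for 24 h. Cells collected, extracted and sonicated on ice (3 s on, 7 s off, 3 min total), then spun 8000 × g for 10 min at 4 °C. LPO measured in the supernatant with a kit. Values relative to untreated cells set to 1; n = 3.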

[8] = Microsomal stability in mouse liver microsome assessed as half life measured upto 60 mins by LC-MS/MS analysis; assay type: ADME; details: liver microsomes
[9] = Microsomal stability in human liver microsome assessed as half life measured upto 60 mins by LC-MS/MS analysis; assay type: ADME; details: liver microsomes
[10] = Microsomal stability in mouse liver microsome assessed as parent compound remaining measured after 60 mins in presence of NADPH by LC-MS/MS analysis; assay type: ADME; details: liver microsomes, read-out: Stability
In short: (§3)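 Compound at 1 μM final was incubated at 37 °C with liver microsomes (human, rat or mouse) in pH 7.4 buffer, with and without NADPH. Verapamil served as reference. Samples taken at 0–60 min and quenched in acetonitrile with tolbutamide internal standard. Analysed by LC-MS/MS on a C18 column with a water/acetonitrile 0.1% TFA gradient. Parent remaining reported at 60 min; T1/2 also derived.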

HUVEC [11] = test: Induction of mitochondrial damage in high glucose-induced human HUVEC cells assessed as increase in monomer formation at 10 uM incubated for 24 hrs by JC-1 staining based flow cytometry analysis; assay type: functional, cell-based
[12] = Microsomal stability in human liver microsome assessed as parent compound remaining measured after 60 mins in presence of NADPH by LC-MS/MS analysis; assay type: ADME; details: liver microsomes, read-out: Stability; in short: as §3
HUVEC [13] = test: Inhibition of ROS accumulation in high glucose-induced human HUVEC cells at 10 uM incubated for 24 hrs by DCF-DA staining based fluorescence microscopic analysis
[14] = Microsomal stability in mouse liver microsome assessed as parent compound remaining measured after 60 mins in absence of NADPH by LC-MS/MS analysis; assay type: ADME; details: liver microsomes, read-out: Stability; in short: as §3
HUVEC [15] = test: Upregulation of GPX4 expression in high glucose-induced human HUVEC cells at 10 uM incubated for 24 hrs by Western blot analysis; assay type: functional, cell-based
In short: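 HUVECs exposed 24 h to 30 mM high glucose and 10 μM compound, then lysed in RIPA. Protein by BCA; 15 μg per lane run on 12% SDS-PAGE and blotted to PVDF. Probed with anti-GPX4 (1:1000) and anti-β-actin (1:5000) overnight at 4 °C, detected by ECL, and quantified by densitometry. Untreated cells normalized to 1; n = 3.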

HUVEC [16] = test: Anti-ferroptotic activity against human HUVEC cells assessed as decrease in intracellular ferrous ion level at 10 uM incubated for 24 hrs by ferroOrange probe based analysis; assay type: functional, cell-based
In short: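 After 24 h with 30 mM high glucose and 10 μM compound, HUVECs were washed three times in serum-free medium. Loaded with 1 μM FerroOrange for 30 min at 37 °C, 5% CO2, then imaged by fluorescence microscopy. Ferrous ion signal quantified relative to untreated control set to 1; n = 3.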

[17] = Microsomal stability in human liver microsome assessed as parent compound remaining measured after 60 mins in absence of NADPH by LC-MS/MS analysis; assay type: ADME; details: liver microsomes, read-out: Stability; in short: as §3
[18] = Microsomal stability in rat liver microsome assessed as parent compound remaining measured after 60 mins in presence of NADPH by LC-MS/MS analysis; assay type: ADME; details: liver microsomes, read-out: Stability; in short: as §3
[19] = Microsomal stability in rat liver microsome assessed as parent compound remaining measured after 60 mins in absence of NADPH by LC-MS/MS analysis; assay type: ADME; details: liver microsomes, read-out: Stability; in short: as §3
HUVEC [20] = test: Anti-ferroptotic activity against human HUVEC cells assessed as decrease in MDA level at 10 uM incubated for 24 hrs; assay type: functional, cell-based
In short: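 Cells were HUVECs under 30 mM high glucose with 10 μM compound, 24 h. Lysed in Western/IP lysis buffer and spun 10 000 × g for 10 min. MDA measured by kit in the supernatant and normalized to mg protein. Expressed relative to untreated control set to 1; n = 3.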

[21] = Microsomal stability in rat liver microsome assessed as half life measured upto 60 mins by LC-MS/MS analysis; assay type: ADME; details: liver microsomes
HUVEC [22] = test: Cytotoxicity against human HUVEC cells assessed as reduction in cell viability at 10 uM measured for 24 hrs by SRB assay; assay type: toxicity, cell-based
In short: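 HUVECs were grown on gelatin-coated dishes in M199 with 20% bovine serum and 10 IU/mL FGF2 at 37 °C, 5% CO2. Cells were seeded in 96-well plates, incubated overnight, then exposed to compound for 24 h. They were TCA-fixed, stained for 10 min with 0.4% SRB in 1% acetic acid, and dissolved in 10 mM Tris (pH 10.5). A540 survival was calculated relative to blank and control, from at least three experiments.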

| Structure (SMILES) | IC50 [1] | Activity (HUVEC [2]) | EC50 (HUVEC [3]) | Activity [4] | solubility kinetic [5] | Activity (HUVEC [6]) | further results |
| --- | --- | --- | --- | --- | --- | --- | --- |
| O=C(N/N=C/c1ccc(O)cc1)c1ccc(NC2CCCCC2)c(NCc2ccccc2)c1 | 56.8 µM | Non-Toxic | 0.79 µM | 53.3% | 28.6 µM (≈ 12.7 µg/mL) | Non-Toxic | – |
| O=C(N/N=C/c1ccccc1)c1ccc(NC2CCCCC2)c(NCc2ccccc2)c1 | – | Non-Toxic | – | – | – | – | – |
| COc1cc(/C=N/NC(=O)c2ccc(NC3CCCCC3)c(NCc3ccccc3)c2)cc(OC)c1 | – | Non-Toxic | – | – | – | – | – |
| N#Cc1ccc(/C=N/NC(=O)c2ccc(NC3CCCCC3)c(NCc3ccccc3)c2)cc1 | – | Toxic | – | – | – | – | – |
| O=C(N/N=C/c1ccc([N+](=O)[O-])cc1)c1ccc(NC2CCCCC2)c(NCc2ccccc2)c1 | – | Non-Toxic | – | – | – | – | – |
| O=C(N/N=C/c1ccc(F)c([N+](=O)[O-])c1)c1ccc(NC2CCCCC2)c(NCc2ccccc2)c1 | – | Toxic | – | – | – | – | – |
| O=C(N/N=C/c1ccc(Cl)cc1)c1ccc(NC2CCCCC2)c(NCc2ccccc2)c1 | 46.8 µM | Non-Toxic | 0.73 µM | 53.4% | 28.6 µM (≈ 13.2 µg/mL) | Non-Toxic | – |
| CCOC(=O)c1ccc(NC2CCCCC2)c(NCc2ccccc2)c1 | 46.8 µM | – | – | 56.4% | 6.2 µM (≈ 2.19 µg/mL) | – | – |
| O=C(N/N=C/c1cccc(OCc2ccccc2)c1)c1ccc(NC2CCCCC2)c(NCc2ccccc2)c1 | 59.2 µM | Non-Toxic | 0.68 µM | 52.2% | 20 µM (≈ 10.7 µg/mL) | Non-Toxic | – |
| O=C(N/N=C/c1ccc(OCc2ccccc2)cc1)c1ccc(NC2CCCCC2)c(NCc2ccccc2)c1 | 38.1 µM | Non-Toxic | 0.5 µM | 65.9% | 20 µM (≈ 10.7 µg/mL) | Non-Toxic | Activity (HUVEC [7]): Active; half-life [8]: 9 min; half-life [9]: 4.9 min; remaining at 1 h [10]: 1%; Activity (HUVEC [11]): Active; remaining at 1 h [12]: 0.6%; Activity (HUVEC [13]): Active; remaining at 1 h [14]: 38%; Activity (HUVEC [15]): Active; Activity (HUVEC [16]): Active; remaining at 1 h [17]: 105%; remaining at 1 h [18]: 1%; remaining at 1 h [19]: 110%; Activity (HUVEC [20]): Active; half-life [21]: 9.1 min |
| O=C(N/N=C/c1cccc(O)c1O)c1ccc(NC2CCCCC2)c(NCc2ccccc2)c1 | – | Toxic | – | – | – | – | – |
| O=C(N/N=C/c1ccc(F)c(Br)c1)c1ccc(NC2CCCCC2)c(NCc2ccccc2)c1 | – | Non-Toxic | – | – | – | – | – |
| COc1ccc(/C=N/NC(=O)c2ccc(NC3CCCCC3)c(NCc3ccccc3)c2)c(O)c1 | – | Non-Toxic | – | – | – | – | – |
| N#Cc1cccc(/C=N/NC(=O)c2ccc(NC3CCCCC3)c(NCc3ccccc3)c2)c1 | 38.6 µM | Non-Toxic | 0.61 µM | 59.6% | 22.2 µM (≈ 10 µg/mL) | Non-Toxic | – |
| O=C(N/N=C/c1cccc([N+](=O)[O-])c1)c1ccc(NC2CCCCC2)c(NCc2ccccc2)c1 | 45.9 µM | Non-Toxic | 0.69 µM | 53.3% | 20 µM (≈ 9.43 µg/mL) | Non-Toxic | – |
| CN(C)c1ccc(/C=N/NC(=O)c2ccc(NC3CCCCC3)c(NCc3ccccc3)c2)cc1 | – | Non-Toxic | – | – | – | – | – |
| CCOc1ccccc1-n1c(C(C)N2CCN(C(=O)COc3ccc(Cl)cc3)CC2)nc2ccccc2c1=O (stereo not drawn) [ERASTIN] | – | – | – | – | – | – | Activity (HUVEC [22]): 75% |
| O=C(N/N=C/c1ccc(Cl)c(Cl)c1)c1ccc(NC2CCCCC2)c(NCc2ccccc2)c1 | – | Non-Toxic | – | – | – | – | – |
| O=C(N/N=C/c1ccc(Br)cc1)c1ccc(NC2CCCCC2)c(NCc2ccccc2)c1 | – | Non-Toxic | – | – | – | – | – |
| CCOC(=O)c1ccc(NC2CCCCC2)c(N)c1 | 54.3 µM | – | 0.6 µM | 52.5% | > 200 µM | Non-Toxic | half-life [8]: 2.7 min; half-life [9]: 16.8 min; remaining at 1 h [10]: 6.6%; remaining at 1 h [12]: 7.6%; remaining at 1 h [14]: 5%; remaining at 1 h [17]: 6%; remaining at 1 h [18]: 6.1%; remaining at 1 h [19]: 4%; half-life [21]: 18.4 min |
| COc1ccccc1/C=N/NC(=O)c1ccc(NC2CCCCC2)c(NCc2ccccc2)c1 | 54.5 µM | Non-Toxic | 0.65 µM | 57.4% | 25 µM (≈ 11.4 µg/mL) | Non-Toxic | – |
| O=C(N/N=C/c1ccccc1OCc1ccccc1)c1ccc(NC2CCCCC2)c(NCc2ccccc2)c1 | – | Toxic | – | – | – | – | – |
| O=C(N/N=C/c1ccc(N2CCCC2)cc1)c1ccc(NC2CCCCC2)c(NCc2ccccc2)c1 | – | Non-Toxic | – | – | – | – | – |

— ChEMBL document CHEMBL5385970, “Design, synthesis, and evaluation of novel ferrostatin derivatives for the prevention of HG-induced VEC ferroptosis” (RSC Med Chem, 2024)
